We go through two molecules from article PMC7134334 (Neuropharmacology, 2016).

Each structure is given as a SMILES string. Bounds are passed on as bounds.

In experiment [1] the test system is WT Kv3.1 channels and VSD chimeras (S1-S4, S1-S3a, S3b-S4). It counts as cell-based. The settings on record: block calculated at depolarizing potentials of V1/2 +30 mV.
Experiment [2] addresses T1, Kv3.1 (Homo sapiens, UniProt P48547).
T1 sequence (P48547 1-511): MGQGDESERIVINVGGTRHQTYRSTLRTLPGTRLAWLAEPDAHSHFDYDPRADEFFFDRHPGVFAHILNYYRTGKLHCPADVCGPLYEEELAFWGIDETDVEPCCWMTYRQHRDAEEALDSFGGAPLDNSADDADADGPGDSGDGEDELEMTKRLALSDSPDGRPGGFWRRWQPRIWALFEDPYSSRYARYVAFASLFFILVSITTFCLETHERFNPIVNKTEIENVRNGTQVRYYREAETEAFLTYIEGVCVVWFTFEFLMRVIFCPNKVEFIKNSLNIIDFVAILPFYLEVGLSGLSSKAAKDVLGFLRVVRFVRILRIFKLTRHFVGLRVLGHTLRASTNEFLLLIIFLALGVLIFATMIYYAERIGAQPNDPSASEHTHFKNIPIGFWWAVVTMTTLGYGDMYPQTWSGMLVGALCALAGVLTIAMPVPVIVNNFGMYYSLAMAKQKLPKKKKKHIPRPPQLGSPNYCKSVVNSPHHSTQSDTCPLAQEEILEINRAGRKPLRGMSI
The experiment in a line: Patch-clamp current inhibition by gambierol, WT Kv3.1 in Ltk− cells. It counts as cell-based. The following applies: read-out: IC50 (concentration that induces 50% current inhibition); WT Kv3.1 expressed in Ltk− cells; mean ± SEM. In outline: (§1)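 Ltk− mouse fibroblasts (DMEM, 10% horse serum) transiently PEI-transfected with 15–200 ng cDNA, recorded ~20–28 h later at 20–23 °C. Bath (mM): NaCl 130, KCl 4, CaCl2 1.8, MgCl2 1, HEPES 10, glucose 10, pH 7.35. Pipette: KCl 110, K4BAPTA 5, K2ATP 5, MgCl2 1, HEPES 10, pH 7.2. Fast-perfused, final DMSO ≤0.5%. Fraction of current left at +40 mV Hill-fitted for IC50. Cells with >5 mV voltage error excluded. Mean ± SEM over cells.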

For a further experiment, the system named is Kv3.1_S1-S4_2.1. Kind of experiment: Patch-clamp current inhibition by gambierol, Kv3.1_S1-S4_2.1 chimera. It counts as cell-based. The following applies: read-out: IC50 (concentration that induces 50% current inhibition); Kv3.1_S1-S4_2.1 in Ltk− cells; n = 4. In outline: as §1
A further experiment has as its system Kv3.1_S1-S3a_2.1. The experiment in a line: Patch-clamp current inhibition by gambierol, Kv3.1_S1-S3a_2.1 chimera. It counts as cell-based. The settings on record: read-out: IC50 (concentration that induces 50% current inhibition); Kv3.1_S1-S3a_2.1 in Ltk− cells; n = 3. In outline: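 Ltk− mouse fibroblasts (DMEM, 10% horse serum) transiently PEI-transfected with channel cDNA and patch-clamped 20–28 h later at 20–23 °C. Bath (mM): NaCl 130, KCl 4, CaCl2 1.8, MgCl2 1, HEPES 10, glucose 10, pH 7.35; pipette KCl-based with BAPTA, ATP, pH 7.2. Toxin perfused from DMSO stock (final DMSO ≤0.5%). Remaining current at +40 mV Hill-fitted for IC50; mean ± SEM over cells.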

Another experiment relates to Kv3.1_S3b-S4_2.1. Kind of experiment: Patch-clamp current inhibition by gambierol, Kv3.1_S3b-S4_2.1 chimera. It is filed as cell-based. The settings on record: read-out: IC50 (concentration that induces 50% current inhibition); Kv3.1_S3b-S4_2.1 in Ltk− cells; n = 4. In a few lines: as §1
Another experiment deals with Kv2.1 V404T_S3b-S4_3.1. Kind of experiment: Patch-clamp current inhibition by gambierol, Kv2.1 V404T_S3b-S4_3.1 chimera. It counts as cell-based. In a few lines:
as §1

Experiment [3] deals with T1, Kv3.1. The settings on record: ref Kopljar et al., 2013; cited from earlier work.

For the molecule `O=C(NCC1CCCCN1)c1cc(OCC(F)(F)F)ccc1OCC(F)(F)F` (centres unmarked) [Flecainide], in experiment [1], the “differences in IC50 values between WT channels and chimeras” value is reported as less than 2 fold.

Regarding `C=CC/C=C\C=C/[C@H]1O[C@H]2C[C@H]3O[C@H]4CC[C@H]5O[C@H]6C[C@@]7(C)O[C@@]8(C)[C@@H](O)C[C@H](CCCO)O[C@@H]8C[C@@H]7O[C@@H]6C[C@@H]5O[C@]4(C)C[C@]3(C)O[C@@H]2C=C[C@]1(C)O` [gambierol, Gambierol], the IC50 was 1.2 ± 0.2 nM on Kv3.1 [2]; 280 ± 40 nM with Kv3.1_S1-S4_2.1; 1.9 ± 0.2 nM in the experiment on Kv3.1_S1-S3a_2.1; 143 ± 28 nM with Kv3.1_S3b-S4_2.1; 900 ± 41 nM with Kv2.1 V404T_S3b-S4_3.1 (read-out: IC50 (concentration that induces 50% current inhibition), Kv2.1 V404T_S3b-S4_3.1 in Ltk− cells, n = 3). The “fold difference compared to the Kv2.1 V404T mutant” value with Kv2.1 V404T_S3b-S4_3.1 (Kv2.1 V404T_S3b-S4_3.1 vs previously reported Kv2.1 V404T value) is ~ 2 fold. Also, the “shift of the voltage dependence of activation to more positive potentials” value at Kv3.1 [3] was “more than +120 mV”.
